Measured values: ChEMBL document CHEMBL1137174, “Synthesis and structural-activity relationships of 3-hydroxyquinazoline-2,4-dione antibacterial agents” (2004)
Converted amounts (≈) assume the structure as drawn.

What was measured:
Escherichia coli [1] = assay: Minimum inhibitory concentration required against Gram-negative Escherichia coli LKY; format: functional
Method in brief: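 Standard microtitration MIC determination against E. coli LKY, a cell-wall-deficient, semi-permeable strain.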

Staphylococcus aureus = assay: Minimum inhibitory concentration required against Gram-positive Staphylococcus aureus; format: functional
Escherichia coli [2] = assay: Minimum inhibitory concentration required against Gram-negative Escherichia coli WT; format: functional
Method in brief: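 Standard microtitration MIC determination against wild-type E. coli strain MC4100.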

Escherichia coli [3] = assay: Minimum inhibitory concentration required against Gram-negative Escherichia coli TLC; format: functional
Streptococcus pyogenes = assay: Minimum inhibitory concentration required against Gram-positive Streptococcus pyogenes; format: functional
[4] = target: DNA gyrase (Escherichia coli) (UniProt P0AES6+P0AES4); assay: Concentration required to inhibit in vitro DNA gyrase activity isolated from Escherichia coli; format: protein-complex assay
Method in brief: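 DNA gyrase isolated and purified from E. coli H560. The end point is the lowest drug concentration […] that gives detectable cleavage of relaxed bacterial Col E1 plasmid DNA. Cleavage is read by agarose gel electrophoresis with ethidium bromide staining.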

Enterococcus faecalis = assay: Minimum inhibitory concentration required against Gram-positive Enterococcus faecalis; format: functional

Structure (SMILES) | MIC (Escherichia coli [1]) [mg/L] | MIC (Staphylococcus aureus) [mg/L] | MIC (Escherichia coli [2]) [mg/L] | MIC (Escherichia coli [3]) [mg/L] | MIC (Streptococcus pyogenes) [mg/L] | Activity [4] [µM] | MIC (Enterococcus faecalis) [mg/L]
CCn1c(=O)n(O)c(=O)c2cc(F)c(N3CCCC3)cc21 | 2 (≈ 6.82 µM) | 32 (≈ 109 µM) | > 64 | 1 (≈ 3.41 µM) | 32 (≈ 109 µM) | > 100 | 
N[C@@H]1[C@H]2CN(c3cc4c(cc3F)c(=O)n(O)c(=O)n4C3CC3)C[C@@H]12 | 0.25 (≈ 0.752 µM) | 4 (≈ 12 µM) | 1 (≈ 3.01 µM) | 0.25 (≈ 0.752 µM) | 2 (≈ 6.02 µM) | 0.7 | 4 (≈ 12 µM)
O=c1c2cc(F)c(N3CCCC3)cc2n(-c2ccc(F)cc2F)c(=O)n1O | 32 (≈ 84.8 µM) | 64 (≈ 170 µM) | > 64 | 32 (≈ 84.8 µM) | 32 (≈ 84.8 µM) | > 100 | 64 (≈ 170 µM)
O=c1c2cc(F)c(N3CCC(CNCC(F)(F)F)C3)cc2n(C2CC2)c(=O)n1O (configuration not stated) | 1 (≈ 2.4 µM) | 4 (≈ 9.61 µM) | > 64 | 0.5 (≈ 1.2 µM) | 16 (≈ 38.4 µM) | 8 | 16 (≈ 38.4 µM)
C[C@H](N)[C@@H]1CCN(c2cc3c(cc2F)c(=O)n(O)c(=O)n3C2CC2)C1 | 0.12 (≈ 0.344 µM) | 1 (≈ 2.87 µM) | 8 (≈ 23 µM) | 0.12 (≈ 0.344 µM) | 0.5 (≈ 1.44 µM) | 6.4 | 4 (≈ 11.5 µM)
CC(C)(N)[C@@H]1CCN(c2cc3c(cc2F)c(=O)n(O)c(=O)n3C2CC2)C1 | 2 (≈ 5.52 µM) | 16 (≈ 44.1 µM) | 8 (≈ 22.1 µM) | 0.5 (≈ 1.38 µM) | 32 (≈ 88.3 µM) | 2.2 | 16 (≈ 44.1 µM)
NCC1CCN(c2cc3c(cc2F)c(=O)n(O)c(=O)n3C2CC2)C1 (configuration not stated) | 1 (≈ 2.99 µM) | 16 (≈ 47.9 µM) | 8 (≈ 23.9 µM) | 1 (≈ 2.99 µM) | 2 (≈ 5.98 µM) |  | 
O=c1c2cc(F)c(N3CCCC3)cc2n(Cc2ccccc2)c(=O)n1O | 32 (≈ 90 µM) | 16 (≈ 45 µM) | > 64 | 16 (≈ 45 µM) | 32 (≈ 90 µM) | > 100 | > 64
N[C@H]1CCN(c2c(F)cc3c(=O)n(O)c(=O)n(C4CC4)c3c2F)C1 | 2 (≈ 5.91 µM) | 32 (≈ 94.6 µM) | 8 (≈ 23.6 µM) | 1 (≈ 2.96 µM) | 16 (≈ 47.3 µM) | 0.28 | 16 (≈ 47.3 µM)
NC1CN(c2cc3c(cc2F)c(=O)n(O)c(=O)n3C2CC2)C1 | 0.25 (≈ 0.816 µM) | > 64 | 16 (≈ 52.2 µM) | 0.5 (≈ 1.63 µM) | > 64 | 18 | 
N[C@H]1CCN(c2c(F)cc3c(=O)n(O)c(=O)n(C4CC4)c3c2Cl)C1 | 0.5 (≈ 1.41 µM) | 16 (≈ 45.1 µM) | 2 (≈ 5.64 µM) | 1 (≈ 2.82 µM) | 4 (≈ 11.3 µM) | 1 | 32 (≈ 90.2 µM)
CN1CC2CN(c3cc4c(cc3F)c(=O)n(O)c(=O)n4C3CC3)CC2C1 (configuration not stated) | 2 (≈ 5.55 µM) | 32 (≈ 88.8 µM) | 4 (≈ 11.1 µM) | 1 (≈ 2.77 µM) | 32 (≈ 88.8 µM) | 7.8 | 32 (≈ 88.8 µM)
O=c1c2cc(F)c(N3C[C@@H]4CCCN[C@@H]4C3)cc2n(C2CC2)c(=O)n1O | 2 (≈ 5.55 µM) | 32 (≈ 88.8 µM) | 8 (≈ 22.2 µM) | 1 (≈ 2.77 µM) | 32 (≈ 88.8 µM) | 5 | 64 (≈ 178 µM)
O=c1c2cc(F)c(-n3ccnc3)cc2n(C2CC2)c(=O)n1O | 8 (≈ 26.5 µM) | 64 (≈ 212 µM) | > 64 | 2 (≈ 6.62 µM) | 64 (≈ 212 µM) | 0.4 | 64 (≈ 212 µM)
N[C@H]1CCN(c2cc3c(cc2F)c(=O)n(O)c(=O)n3C2CC2)C1 | 0.3 (≈ 0.937 µM) | 32 (≈ 99.9 µM) | 1 (≈ 3.12 µM) | 0.25 (≈ 0.78 µM) | 4 (≈ 12.5 µM) | 2 | 
Cn1c(=O)n(O)c(=O)c2cc(F)c(N3CCCC3)cc21 | 16 (≈ 57.3 µM) | > 64 | 32 (≈ 115 µM) | 8 (≈ 28.6 µM) | > 64 | > 100 | > 64
O=c1c2cc(F)c(N3CCCC3)cc2n(CC2CC2)c(=O)n1O | 0.5 (≈ 1.57 µM) | 8 (≈ 25.1 µM) | 32 (≈ 100 µM) | 0.5 (≈ 1.57 µM) | 8 (≈ 25.1 µM) | 13 | 64 (≈ 200 µM)
O=C(O)c1cn(C2CC2)c2cc(N3CCNCC3)c(F)cc2c1=O [CIPROFLOXACIN] |  | 4 (≈ 12.1 µM) |  |  | 2 (≈ 6.04 µM) | 0.4 | 0.4 (≈ 1.21 µM)
CN[C@@H](C)[C@@H]1CCN(c2cc3c(cc2F)c(=O)n(O)c(=O)n3C2CC2)C1 | 4 (≈ 11 µM) | 16 (≈ 44.1 µM) | 32 (≈ 88.3 µM) | 2 (≈ 5.52 µM) | 2 (≈ 5.52 µM) | 6.2 | 16 (≈ 44.1 µM)
O=c1c2cc(F)c(N3CCCC3)cc2n(C2CC2)c(=O)n1O | 0.1 (≈ 0.328 µM) | 1 (≈ 3.28 µM) | 8 (≈ 26.2 µM) | 0.13 (≈ 0.426 µM) | 16 (≈ 52.4 µM) | 7 | 
O=c1[nH]c2cc(N3CCCC3)c(F)cc2c(=O)n1O | 32 (≈ 121 µM) | 8 (≈ 30.2 µM) | 64 (≈ 241 µM) | 16 (≈ 60.3 µM) | 32 (≈ 121 µM) | > 100 | 
